{"source": "ChEMBL document CHEMBL1140904", "about": "“Synthesis and analysis of novel glycerolipids for the treatment of metabolic syndrome” (J Med Chem, 2009)", "key": {"Rattus norvegicus [1]": {"system": "Rattus norvegicus", "test": "Decrease in plasma triacylglycerol level in Wistar rat at dose equivalent to 250 umol of tetradecylthioacetic acid, po after 6 days relative to control", "assay_type": "functional", "design": "scale not given: the % may be the effect or the level left", "how_it_was_run": "(§1)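 Male Wistar rats (170-210 g), housed in pairs with chow and water, were gavaged once daily for 6 days with test lipid in 0.5% (w/v) carboxymethylcellulose at 85 or 250 µmol TTA-equivalent per animal. Controls received palmitic acid in CMC. Plasma triacylglycerol and cholesterol were measured with an enzymatic kit, and liver levels were also determined. Values are mean ± SD, n=5 rats.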"}, "Rattus norvegicus [2]": {"system": "Rattus norvegicus", "test": "Effect on fatty acid composition in Wistar rat assessed as change in plasma 18;2, n-6 level at dose equivalent to 85 umol of tetradecylthioacetic acid, po after 6 days", "assay_type": "functional"}, "Rattus norvegicus [3]": {"system": "Rattus norvegicus", "test": "Effect on fatty acid composition in Wistar rat assessed as change in liver LCn-6/18:2 level at dose equivalent to 250 umol of tetradecylthioacetic acid, po after 6 days", "assay_type": "functional", "how_it_was_run": "(§2)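 Male Wistar rats were gavaged once daily for 6 days with compound in 0.5% CMC at 85 or 250 µmol TTA-equivalent per animal. Controls received palmitic acid. Liver was homogenized in 0.25 M sucrose/10 mM HEPES pH 7.4/1 mM EDTA at 0-4 °C. Lipids were extracted with chloroform:methanol 2:1 and spiked with 21:0 internal standard. Fatty acids were BF3-methanol transesterified and quantified as wt%. Values are mean ± SD, n=5.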"}, "Rattus norvegicus [4]": {"system": "Rattus norvegicus", "test": "Decrease in liver triacylglycerol level in Wistar rat at dose equivalent to 250 umol of tetradecylthioacetic acid, po after 6 days relative to control", "assay_type": "functional", "design": "scale not given: the % may be the effect or the level left", "how_it_was_run": "as §1"}, "Rattus norvegicus [5]": {"system": "Rattus norvegicus", "test": "Effect on fatty acid composition in Wistar rat assessed as change in liver PUFA level at dose equivalent to 85 umol of tetradecylthioacetic acid, po after 6 days", "assay_type": "functional", "how_it_was_run": "as §2"}, "Rattus norvegicus [6]": {"system": "Rattus norvegicus", "test": "Effect on fatty acid composition in Wistar rat assessed as change in liver saturated fatty acid level at dose equivalent to 85 umol of tetradecylthioacetic acid, po after 6 days", "assay_type": "functional", "how_it_was_run": "as §2"}, "Liver": {"system": "Liver", "test": "Drug concentration in Wistar rat liver assessed as tetradecylthioacetic acid at dose equivalent to 85 umol of tetradecylthioacetic acid, po after 6 days", "assay_type": "ADME, organism-based", "settings": "in vivo, 144 h", "how_it_was_run": "as §2"}, "Rattus norvegicus [7]": {"system": "Rattus norvegicus", "test": "Induction of PPAR-alpha-regulated mitochondrial HMG-CoA synthase activity in Wistar rat at dose equivalent to 250 umol of tetradecylthioacetic acid, po after 6 days relative to control", "assay_type": "functional", "how_it_was_run": "(§3)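 Wistar rats were gavaged daily for 6 days at 85 or 250 µmol TTA-equivalent in 0.5% CMC, with palmitic acid controls. HMG-CoA synthase activity was assayed in the liver postnuclear fraction by the Clinkenbeard method. Mean ± SD, 5 rats/group.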"}, "Rattus norvegicus [8]": {"system": "Rattus norvegicus", "test": "Effect on fatty acid composition in Wistar rat assessed as change in liver PUFA level at dose equivalent to 250 umol of tetradecylthioacetic acid, po after 6 days", "assay_type": "functional", "how_it_was_run": "as §2"}, "Rattus norvegicus [9]": {"system": "Rattus norvegicus", "test": "Plasma concentration in Wistar rat assessed as tetradecylthioacetic acid at dose equivalent to 85 umol of tetradecylthioacetic acid, po after 6 days", "assay_type": "ADME, organism-based", "settings": "in vivo, 144 h"}, "Rattus norvegicus [10]": {"system": "Rattus norvegicus", "test": "Effect on fatty acid composition in Wistar rat assessed as change in plasma MUFA level at dose equivalent to 250 umol of tetradecylthioacetic acid, po after 6 days", "assay_type": "functional"}, "Rattus norvegicus [11]": {"system": "Rattus norvegicus", "test": "Increase in [1-14C]palmitoyl-CoA oxidation in Wistar rat liver homogenate at 250 uM, po after 6 days", "assay_type": "functional, organism-based", "how_it_was_run": "(§4)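 Rats were dosed by gastric intubation for 6 days with 85 or 250 µmol TTA-equivalent in 0.5% CMC, with palmitic acid controls. Liver was homogenized in 0.25 M sucrose, 10 mM HEPES pH 7.4, 1 mM EDTA at 0-4 °C. Palmitoyl-CoA oxidation was read as acid-soluble products from [1-14C]-palmitoyl-CoA in the postnuclear fraction. Mean ± SD, n=5.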"}, "Rattus norvegicus [12]": {"system": "Rattus norvegicus", "test": "Decrease in plasma cholesterol level in po dosed Wistar rat after 6 days", "assay_type": "functional, organism-based", "how_it_was_run": "as §1"}, "Rattus norvegicus [13]": {"system": "Rattus norvegicus", "test": "Effect on fatty acid composition in Wistar rat assessed as change in plasma LCPUFA, n-6 level at dose equivalent to 85 umol of tetradecylthioacetic acid, po after 6 days", "assay_type": "functional"}, "Rattus norvegicus [14]": {"system": "Rattus norvegicus", "test": "Effect on fatty acid composition in Wistar rat assessed as change in liver LCPUFA, n-6 level at dose equivalent to 85 umol of tetradecylthioacetic acid, po after 6 days", "assay_type": "functional", "how_it_was_run": "as §2"}, "Rattus norvegicus [15]": {"system": "Rattus norvegicus", "test": "Induction of PPAR-alpha-regulated fatty acyl-CoA oxidase activity in po dosed Wistar rat after 6 days", "assay_type": "functional, organism-based", "how_it_was_run": "(§5)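 Rats were dosed by gastric intubation for 6 days at 85 or 250 µmol TTA-equivalent in 0.5% CMC, with palmitic acid controls. Fatty acyl-CoA oxidase was measured in the liver postnuclear fraction by a coupled assay, following H2O2 production as the rise in dichlorofluorescein absorbance with palmitoyl-CoA. Mean ± SD, n=5.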"}, "Rattus norvegicus [16]": {"system": "Rattus norvegicus", "test": "Plasma concentration in Wistar rat assessed as tetradecylthioacetic acid at dose equivalent to 250 umol of tetradecylthioacetic acid, po after 6 days", "assay_type": "ADME, organism-based", "settings": "in vivo, 144 h"}, "Rattus norvegicus [17]": {"system": "Rattus norvegicus", "test": "Induction of PPAR-alpha-regulated HMG-CoA synthase activity in po dosed Wistar rat after 6 days", "assay_type": "functional, organism-based", "how_it_was_run": "as §3"}, "Rattus norvegicus [18]": {"system": "Rattus norvegicus", "test": "Induction of PPAR-alpha-regulated mitochondrial fatty acyl-CoA oxidase activity in Wistar rat at dose equivalent to 250 umol of tetradecylthioacetic acid, po after 6 days relative to control", "assay_type": "functional", "settings": "in the assay text read “peroxisomal fatty acyl-CoA oxidase” for “mitochondrial fatty acyl-CoA oxidase”", "how_it_was_run": "as §5"}, "Rattus norvegicus [19]": {"system": "Rattus norvegicus", "test": "Effect on fatty acid composition in Wistar rat assessed as change in liver saturated fatty acid level at dose equivalent to 250 umol of tetradecylthioacetic acid, po after 6 days", "assay_type": "functional", "how_it_was_run": "as §2"}, "Rattus norvegicus [20]": {"system": "Rattus norvegicus", "test": "Effect on fatty acid composition in Wistar rat assessed as change in plasma 18;2, n-6 level at dose equivalent to 250 umol of tetradecylthioacetic acid, po after 6 days", "assay_type": "functional"}, "Rattus norvegicus [21]": {"system": "Rattus norvegicus", "test": "Effect on fatty acid composition in Wistar rat assessed as change in liver LCPUFA, n-6 level at dose equivalent to 250 umol of tetradecylthioacetic acid, po after 6 days", "assay_type": "functional", "how_it_was_run": "as §2"}, "Rattus norvegicus [22]": {"system": "Rattus norvegicus", "test": "Effect on fatty acid composition in Wistar rat assessed as change in plasma PUFA level at dose equivalent to 85 umol of tetradecylthioacetic acid, po after 6 days", "assay_type": "functional"}, "Rattus norvegicus [23]": {"system": "Rattus norvegicus", "test": "Effect on fatty acid composition in Wistar rat assessed as change in liver MUFA level at dose equivalent to 85 umol of tetradecylthioacetic acid, po after 6 days", "assay_type": "functional", "how_it_was_run": "as §2"}, "Rattus norvegicus [24]": {"system": "Rattus norvegicus", "test": "Effect on fatty acid composition in Wistar rat assessed as change in plasma PUFA level at dose equivalent to 250 umol of tetradecylthioacetic acid, po after 6 days", "assay_type": "functional"}, "Rattus norvegicus [25]": {"system": "Rattus norvegicus", "test": "Decrease in liver cholesterol level in Wistar rat at dose equivalent to 250 umol of tetradecylthioacetic acid, po after 6 days relative to control", "assay_type": "functional", "design": "scale not given: the % may be the effect or the level left", "how_it_was_run": "as §1"}, "Rattus norvegicus [26]": {"system": "Rattus norvegicus", "test": "Effect on fatty acid composition in Wistar rat assessed as change in plasma LCPUFA, n-6 level at dose equivalent to 250 umol of tetradecylthioacetic acid, po after 6 days", "assay_type": "functional"}, "Rattus norvegicus [27]": {"system": "Rattus norvegicus", "test": "Effect on fatty acid composition in Wistar rat assessed as change in plasma saturated fatty acid level at dose equivalent to 250 umol of tetradecylthioacetic acid, po after 6 days", "assay_type": "functional"}, "Rattus norvegicus [28]": {"system": "Rattus norvegicus", "test": "Increase in [1-14C]palmitoyl-CoA oxidation in po dosed Wistar rat liver homogenate after 6 days", "assay_type": "functional, organism-based", "how_it_was_run": "as §4"}, "Rattus norvegicus [29]": {"system": "Rattus norvegicus", "test": "Effect on fatty acid composition in Wistar rat assessed as change in plasma LCn-6/18:2 level at dose equivalent to 250 umol of tetradecylthioacetic acid, po after 6 days", "assay_type": "functional"}}, "note": "Calls of active or inactive are those of the source. The calls are words filed in the database; no cut-off is given here."}
{"molecule": "CCCCCCCCCCCCCCSCC(=O)OC[C@H](COP(=O)([O-])OCC[N+](C)(C)C)OC(=O)CSCCCCCCCCCCCCCC", "note": "[PHOSPHATIDYLCHOLINE]", "values": [{"measurement": "Activity", "setting": "Rattus norvegicus [1]", "result": 60, "unit": "%"}, {"measurement": "Activity", "setting": "Rattus norvegicus [2]", "result": 19.52, "unit": "%"}, {"measurement": "Activity", "setting": "Rattus norvegicus [3]", "result": 3.49, "unit": "%"}, {"measurement": "Activity", "setting": "Rattus norvegicus [4]", "result": 25, "unit": "%"}, {"measurement": "Activity", "setting": "Rattus norvegicus [5]", "result": 4.91, "unit": "%"}, {"measurement": "Activity", "setting": "Rattus norvegicus [6]", "result": 39.67, "unit": "%"}, {"measurement": "Drug uptake", "setting": "Liver", "result": 1.28, "unit": "%"}, {"measurement": "Drug uptake", "setting": "Liver; in the assay text read “equivalent to 250 umol” for “equivalent to 85 umol”", "result": 3.34, "unit": "%"}, {"measurement": "fold change (FC)", "setting": "Rattus norvegicus [7]", "result": 4}, {"measurement": "Activity", "setting": "Rattus norvegicus [8]", "result": 4.05, "unit": "%"}, {"measurement": "Drug uptake", "setting": "Rattus norvegicus [9]", "result": 0.9, "unit": "%"}, {"measurement": "Activity", "setting": "Rattus norvegicus [10]", "result": 21.62, "unit": "%"}, {"measurement": "Activity", "setting": "Rattus norvegicus [11]", "result": "inactive"}, {"measurement": "Activity", "setting": "Rattus norvegicus [12]", "result": "Dose-dependent effect"}, {"measurement": "Activity", "setting": "Rattus norvegicus [13]", "result": 19.06, "unit": "%"}, {"measurement": "Activity", "setting": "Rattus norvegicus [14]", "result": 26.13, "unit": "%"}, {"measurement": "Activity", "setting": "Rattus norvegicus [15]", "result": "Dose-dependent effect"}, {"measurement": "Drug uptake", "setting": "Rattus norvegicus [16]", "result": 1.95, "unit": "%"}, {"measurement": "Activity", "setting": "Rattus norvegicus [17]", "result": "Dose-dependent effect"}, {"measurement": "fold change (FC)", "setting": "Rattus norvegicus [18]", "result": 5}, {"measurement": "Activity", "setting": "Rattus norvegicus [19]", "result": 39.22, "unit": "%"}, {"measurement": "Activity", "setting": "Rattus norvegicus [20]", "result": 17.97, "unit": "%"}, {"measurement": "Activity", "setting": "Rattus norvegicus [21]", "result": 30.3, "unit": "%"}, {"measurement": "Activity", "setting": "Rattus norvegicus [22]", "result": 2.42, "unit": "%"}, {"measurement": "Activity", "setting": "Rattus norvegicus [23]", "result": 16.66, "unit": "%"}, {"measurement": "Activity", "setting": "Rattus norvegicus [24]", "result": 1.86, "unit": "%"}, {"measurement": "Activity", "setting": "Rattus norvegicus [25]", "result": 20, "unit": "%"}, {"measurement": "Activity", "setting": "Rattus norvegicus [26]", "result": 22.07, "unit": "%"}, {"measurement": "Activity", "setting": "Rattus norvegicus [27]", "result": 35.25, "unit": "%"}, {"measurement": "Activity", "setting": "Rattus norvegicus [28]", "result": "Dose-dependent effect"}, {"measurement": "Activity", "setting": "Rattus norvegicus [29]", "result": 1.25, "unit": "%"}]}
